Laboratory results: ChEMBL document CHEMBL1125037, “Synthesis and antihypertensive activity of 4-(1,2-dihydro-2-oxo-1-pyridyl)-2H-1-benzopyrans and related compounds, new potassium channel activators” (1990)

What was measured:
Assay type in all cases: functional
Rattus norvegicus [1] = assay: Dose required to reduce blood pressure by 30 mmHg after (po) administration in conscious spontaneously hypertensive rat
Method in brief: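 Conscious male Okamoto-strain SHR (280-330 g, >180 mmHg) were given two to four oral doses beyond the 1 mg/kg screen. Mean arterial pressure was recorded directly via an aortic catheter in unrestrained rats. The ED30, the dose in µg/kg lowering pressure by 30 mmHg, came from linear regression of effect vs log dose.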

Rattus norvegicus [2] = assay: Antihypertensive effect after 1 mg/kg (po) administration in conscious spontaneously hypertensive rat (over a time period of 0-210 minutes).
Method in brief: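 Male Okamoto-strain SHR (280-330 g, blood pressure >180 mmHg), conscious and unrestrained, given 1 mg/kg orally as a screening dose. Mean arterial pressure was recorded directly and continuously via an aortic catheter from 1 h before to 3.5 h after dosing. The effect is the mean of the maximum individual changes over 3.5 h; N ≥ 3.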

Rattus norvegicus [3] = assay: Dose required to reduce mean blood pressure after 20 hr following (po) administration conscious spontaneously hypertensive rat
Rattus norvegicus [4] = assay: Dose required to reduce mean blood pressure after 2 hr following (po) administration conscious spontaneously hypertensive rat
[5] = Ratio of ED30(20h) to ED30(2h) was determined
Rattus norvegicus [6] = assay: Dose required to reduce mean blood pressure was determined after 2 hr following(po) administration in conscious spontaneously hypertensive rat
Rattus norvegicus [7] = assay: Dose required to reduce mean blood pressure was determined after 20h following(po) administration in conscious spontaneously hypertensive rat

Structure (SMILES)	ED30 (Rattus norvegicus [1]) [mg/kg]	Max fall in blood pressure (Rattus norvegicus [2]) [mmHg]	ED30 (Rattus norvegicus [3]) [mg/kg]	ED30 (Rattus norvegicus [4]) [mg/kg]	Ratio [5]	ED30 (Rattus norvegicus [6]) [mg/kg]	ED30 (Rattus norvegicus [7]) [mg/kg]
CC1(C)Oc2ccc(C#N)cc2[C@]2(n3ccccc3=O)O[C@H]12	0.202	69					
CC1(C)C=C(n2ccccc2=O)c2cc([N+](=O)[O-])ccc2O1	0.00083	140	0.102	0.0007	146		
COC(=O)c1ccc2c(c1)C(n1ccccc1=O)=CC(C)(C)O2	0.202	98	2.06	0.573	3.6		
CC1(C)Oc2ccc(C#N)cc2C(n2ccncc2=O)[C@@H]1O (some centres undefined)	0.01	75	1.29	0.291	4.4		
COc1ccn(C2=CC(C)(C)Oc3ccc(C#N)cc32)c(=O)c1	0.066	113					
CCOc1ccn(C2=CC(C)(C)Oc3ccc(C#N)cc32)c(=O)c1	0.017	136	> 1	0.137	> 7.3		
CC1(C)Oc2ccc([N+](=O)[O-])cc2[C@@H](n2ccccc2=O)[C@@H]1OC=O	0.074	129					
CC1(C)C=C(n2ccccc2=O)c2cc(C#N)ccc2O1 [BIMAKALIM]	0.01	142	0.186	0.036	5.2		
CC1(C)C=C(n2ccccc2=O)c2cc(Br)ccc2O1	0.11	131	1.27	0.069	18.4		
CC1(C)C=C(n2ccncc2=O)c2cc(C#N)ccc2O1	0.022	105	0.357	0.038	9.4		
COC(=N)c1ccc2c(c1)C(N1CCCC1=O)[C@H](O)C(C)(C)O2 (some centres undefined)	0.083	76					
CC1(C)Oc2ccc(C#N)cc2C(N2N=CCCC2=O)[C@@H]1O (some centres undefined)	0.211	63	0.148	0.056	2.6		
CC1(C)CC(n2ccccc2=O)c2cc(C#N)ccc2O1 (centres undefined)	0.15	92					
CC1(C)Oc2ccc(C#N)cc2C(n2ncccc2=O)[C@@H]1O (some centres undefined)	0.036	77	0.082	0.045	1.8		
CC1(C)Oc2ccc(C#N)cc2[C@@H](n2ccccc2=O)[C@@H]1O [EMAKALIM]	0.05	108			3.1	0.045	0.138
CC(=O)O[C@H]1[C@H](n2ccccc2=O)c2cc(C#N)ccc2OC1(C)C	0.106	89	0.405	0.112	3.6		
CC1(C)Oc2ccc(C#N)cc2[C@H](N2CCCC2=O)[C@H]1O [(-)-CROMAKALIM]	0.11	78	0.603	0.131	4.6		
CC1(C)C=C(n2cc(N)ccc2=O)c2cc(C#N)ccc2O1	0.206	94	1.61	0.341	4.7		
CC1(C)Oc2ccc(C#N)cc2[C@@H](n2ccccc2=O)[C@@H]1OC=O	0.03	101	0.416	0.067	6.2		
COc1ccn([C@@H]2c3cc(C#N)ccc3OC(C)(C)[C@H]2O)c(=O)c1	0.197	73					
CC(=O)c1ccc2c(c1)C(n1ccccc1=O)=CC(C)(C)O2	0.025	130	0.546	0.074	7.4		
CC1(C)Oc2ccc([N+](=O)[O-])cc2[C@]2(n3ccccc3=O)O[C@H]12	0.06	118					
CC1(C)Oc2ccc([N+](=O)[O-])cc2[C@@H](n2ccccc2=O)[C@@H]1O	0.024	113			25.2	0.035	0.884
